# Measurements as given in PubChem BioAssay AID617 (SRMLSC, 2007).
# System: E. coli BW25113 ΔtolC growth inhibition, OD615
# Experiment: E. coli ΔtolC antibacterial growth inhibition – strain BW25113 ΔtolC::kan, dose response (AID 617)
# Method in brief: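 system = E. coli BW25113 tolC deletion strain (ΔtolC::kan), whole bacterial cells | technique = optical density (absorbance) at 615 nm | dosing = compounds in serially diluted dose-response series | times = bacterial growth with compound for 20 h, 37 °C | evaluation = growth-inhibition IC50 from four-parameter logistic curve, bounds set to 0% and 100%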
row,Structure (SMILES),IC50 [µM]
1,CCn1cc(C(=O)Nc2nncs2)c(=O)c2cc(F)c(N3CCN(C(=O)c4ccco4)CC3)cc21,0.19
2,COc1ccc(-c2[nH]ncc2-c2ccc3c(c2)OCCO3)c(O)c1,15.9
3,Cc1c(CCC(=O)O)c(=O)oc2cc3occ(-c4ccc(F)cc4)c3cc12,5.48
4,CCn1nc(-c2cccs2)nc2c(=O)n(C)c(=O)nc1-2,1.92
5,Cc1cccc(N2CCN(C(=O)c3cc4n(n3)C(C(F)(F)F)CC(c3ccco3)N4)CC2)c1C (stereo not drawn),6.74
6,CC1CCCCN1S(=O)(=O)c1ccc(C(=O)Nc2nnc(-c3cccs3)o2)cc1 (stereo not drawn),0.24
7,CCCc1nc(SCC(=O)N2CCC(Cc3ccccc3)CC2)c2c(=O)n(C)c(=O)n(C)c2n1,11.2
8,CCc1ccccc1NS(=O)(=O)c1ccc2[nH]cc(C(=O)NCc3ccco3)c(=O)c2c1,22
9,CCn1c(C(=O)NCCCc2ccccc2)cc2sccc21,8.52
10,O=c1n(Cc2ccc(Cl)cc2)c2sc3c(c2c2ncnn12)CCCC3,7.35
11,CCc1nc2sc3ccccc3c(=O)c2c(=O)n1Cc1ccco1,17.1
12,COc1cc2ccccc2cc1C(=O)Nc1ccc(S(=O)(=O)Nc2cc(C)on2)cc1,10.7
13,CN(Cc1ccccc1)Cc1nc2c(c(=O)n(C)c(=O)n2C)n1CCCc1ccccc1,14.9
14,c1coc(CNc2nc(N3CCCCC3)nc3ccccc23)c1,16.9
15,CC(C)(C)c1ccc(OCc2nc(-c3ccccn3)no2)c(Br)c1,6.81
16,COc1ccccc1-n1c(=O)oc2ccc(Cl)cc2c1=O,1.49
17,CCc1cc2c3c(c(=O)oc2cc1O)CCCC3,33
18,Cc1nn(-c2ccccc2)c(C)c1C(=O)Nc1nnc(-c2ccco2)o1,6.38
19,Oc1ccc(Br)cc1-c1nc2cnccn2c1NC1CCCC1,10.5
20,CCOC(=O)c1cn(CC)c2cc(N3CCSCC3)c(F)cc2c1=O,1.4
21,O=C(Nc1nnc(-c2ccccc2Cl)o1)c1cccnc1,16.7

row,Structure (SMILES),IC50 [µM]
1,O=C(Nc1cccc(Br)c1)c1cc2ccccc2o1,0.98
2,CCOc1ccc(S(=O)(=O)Nc2cccc(Cl)c2)cc1,4.98
3,Cc1cccc(-c2noc(CN(C(=O)c3ccc(Br)o3)C(C)C)n2)c1,11.8
4,CC(C)OCCCNc1ncnc2c1[nH]c1ccc(F)cc12,7.21
5,CCCCCc1cc(O)c2c(C)cc(=O)oc2c1,2.16
6,CCCc1nc(SC2CCCC2)c2c(=O)n(C)c(=O)n(C)c2n1,13.6
7,CN(c1ccccc1)C(c1ccc(F)cc1)c1nnnn1C1CCCC1 (stereo not drawn),11.1
8,O=C(O)CCC(=O)N1CCc2cc(S(=O)(=O)N3CCC(Cc4ccccc4)CC3)ccc21,1.06
9,COc1cc(-c2nc(Cc3ccccc3Cl)no2)cc(OC)c1OC,11.5
10,CCCCN(C)S(=O)(=O)c1ccc(C(=O)Nc2nnc(CSC)o2)cc1,0.86
11,CCC(CC)c1nnc(NC(=O)c2c(-c3ccccc3)noc2C)s1,19.8
12,CCOc1ccc(N(CC(=O)Nc2cccc(OC)c2)S(=O)(=O)c2c(C)noc2C)cc1,22.8
13,CC(=O)c1ccccc1OCC(O)CN1CCN(C(c2ccccc2)c2ccccc2)CC1 (stereo not drawn),14.1
14,CC(C)c1nc(N2CCOCC2)c(C#N)c2c1CCCC2,18
15,CC1CC(C)CN(c2ncnc3c2cnn3Cc2ccc(Cl)cc2)C1 (stereo not drawn),6.08
16,O=C(Nc1ccn(Cc2ccc(Cl)cc2)n1)c1ccc2c(c1)OCO2,7.31
17,O=C(CSc1nc2ccccc2[nH]1)Nc1cc(C(F)(F)F)ccc1N1CCOCC1,5.96
18,COc1ccc2nc(N3CCC(C)CC3)c(C#N)cc2c1,28.9
19,CC(C)c1nnc(NC(=O)c2c(O)c3cccc4c3n(c2=O)CC4)s1,34.7
20,CCc1ccc2oc(=O)cc(CN(C)Cc3ccccc3)c2c1,12.9
21,CCCCCC/C(=N/O)c1ccccn1,3.15

row,Structure (SMILES),IC50 [µM]
1,O=C(c1cc2ccccc2o1)N1CCN(c2ccccc2Cl)CC1,9.9
2,CC1(C)C(=O)OC(c2cc(Br)ccc2O)C(C)(C)C1=O (stereo not drawn),15.4
3,CC(C)(C)C(=O)Cn1c(=N)n(Cc2ccccc2)c2ccccc21,17.2
4,Cn1c(=O)n(CCc2ccccc2)c(=O)c2c1nc1n2CCCN1CCc1ccccc1,10.5
5,Cc1cc(Cl)cc(C)c1OCCCCn1ccnc1,15
6,CCCCc1cc(O)c(CCCC)c(O)c1,10.9
7,CN(c1ccccc1)S(=O)(=O)c1ccc(C(=O)Nc2nnc(-c3ccc(F)cc3)o2)cc1,0.21
8,CCCCn1c(NC(=O)c2ccccc2)c(C#N)c2nc3ccccc3nc21,2.79
9,[O-][N+]1=c2ccc(Nc3ccccc3)cc2=NC12CCCCC2,15.3
10,CCCCC(=O)Nc1cccc(-c2nnc(-c3ccccc3)o2)c1,16.9
11,CC(C)c1nc(N2CCN(C(=O)c3ccco3)CC2)c2c3c(sc2n1)CCCC3,13.6
12,CCOC(=O)c1ccccc1NC(=O)C(C)Oc1ccccc1 (stereo not drawn),30.3
13,CCOC(=O)N1CCN(C(=O)COc2ccc(S(=O)(=O)Nc3ccc(OCC)cc3)cc2)CC1,2
14,COc1ccc(S(=O)(=O)C(C#N)c2nc3ccccc3nc2N2CCCC(C)C2)cc1 (stereo not drawn),6.97
15,Cc1cc(NS(=O)(=O)c2ccc(NC(=O)COc3ccccc3C(C)C)cc2)no1,16.5
16,Fc1cccc2sc(Nc3nnc(-c4ccco4)o3)nc12,2.84
17,Fc1ccc(C(c2ccc(F)cc2)N2CCN(C/C=C/c3ccccc3)CC2)cc1,9.08
18,CC(C)c1ccc(Nc2nc(NCc3ccco3)nc(N3CCOCC3)n2)cc1,17.5
19,CC(C)COc1ccc(-c2nnc(-c3ccco3)o2)cc1,40.6
20,Brc1cc(Br)c2ncnc(N3CCCCC3)c2c1,34.6
21,Cc1ccccc1-c1nc(CS(=O)(=O)CC(=O)N2CCc3ccccc3C2)c(C)o1,31.7

row,Structure (SMILES),IC50 [µM]
1,Cc1cccc(Cn2c(=O)n(Cc3ccco3)c(=O)c3ccccc32)c1,6.71
2,CCN(c1ccccc1)S(=O)(=O)c1ccc(C(=O)Nc2nnc(COC)o2)cc1,3.23
3,CCOC(=O)Cc1csc(NC(=O)c2csc3c2CCCC3)n1,16.4
4,O=C(NCc1ccc2c(c1)OCO2)c1ccc(COc2cccc(Cl)c2)o1,7.25
5,N#Cc1nc(-c2ccc(OCc3ccccc3Cl)cc2)oc1NCCCn1ccnc1,5.13
6,CC1=CC(C)(C)N(C(=O)CSc2nnc(-c3ccccc3)o2)c2ccc(C)cc21,16.3
7,Nc1nncn1C(=O)CCCN1C(=O)c2ccccc2C1=O,12.7
8,O=C(Nc1nc(-c2ccccc2)ns1)c1cccs1,28.4
9,Clc1cccc(-c2nc3nc4ccccc4nc3n2Cc2ccco2)c1,15
10,CCc1nc2ccccc2c(=O)n1NC(=O)c1c(O)c2ccccc2[nH]c1=O,5.7
11,O=C(NCCCc1ccccc1)c1ccccc1O,9.34
12,Cc1cc(N2CCN(C(c3ccccc3)c3ccccc3)CC2)n2ncnc2n1,26.6
13,CCCc1[nH]nc2c1C(c1ccc(OC)c(CSC3=NCCS3)c1)C(C#N)=C(N)O2 (stereo not drawn),69.6
14,Cc1ccc(-c2noc(CCC(=O)N3CCCc4ccccc43)n2)cc1,12.8
15,COc1ccccc1N1CCN(C(=O)c2cc(-c3cccc(Cl)c3)on2)CC1,12.9
16,COc1cc(NS(=O)(=O)c2ccc(OC)c(C)c2C)c(OC)cc1Cl,16.8
17,CC(=O)Nc1cccc(NC(=O)c2oc3ccccc3c2C)c1,8.33
18,O=C(Nc1nccs1)C(NS(=O)(=O)c1ccc(Br)s1)c1ccccc1 (stereo not drawn),12.8
19,CCn1c(SCC(=O)Nc2nc(-c3ccc(C)cc3)cs2)nnc1-c1ccccc1O,4.11
20,O=C(CN(C1CC1)S(=O)(=O)c1ccc(S(=O)(=O)NC2CCCCC2)cc1)Nc1ccccc1,10.5
